These results are taken from PubChem BioAssay AID695 (The Scripps Research Institute Molecular Screening Center, 2007).

In this test the target is Steroidogenic factor 1 (Homo sapiens) (UniProt Q13285). Put plainly: SF-1 driven luciferase reporter response, dose response, counter-screen for RORA activator project, CHO-K1 cells (AID 695). The settings on record: CHO-K1 SF1 luciferase transactivation, luminescence. The essentials:
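Material: CHO-K1 cells with Gal4-SF-1 fusion and luciferase reporter. Compound: 10-point 1:3 dilution series from nominal 100 µM top dose. Incubation: 20 h compound treatment, 37 °C. Detection: SteadyLite luminescence. Evaluation: EC50 from four-parameter dose-response curve fit. Replicates: triplicate.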
(A reporter such as luciferase makes a cellular process visible.)

As a reminder, the EC50 is the concentration needed to bring the measured effect to its halfway point.

Structures are written as SMILES.

In the case of `O=C1COc2ccc(OCc3ccc(F)cc3)cc21`, the EC50 is 1.71 µM. On to `C=CCOc1ccc(/C=C/C(C)=N\O)cc1`, for which the EC50 was 1.02 µM.
